MIC, selectivity ratio and CC50 data for ten compounds are collected here from ChEMBL document CHEMBL4706607, “Anti-tubercular profile of new selenium-menadione conjugates against Mycobacterium tuberculosis H37Rv (ATCC 27294) strain and multidrug-resistant clinical isolates” (Eur J Med Chem, 2021).

In brackets after ≈: the same amount, converted by molar mass. Bounds are passed on as bounds.

Series [1] relates to Mycobacterium tuberculosis. The series is described as follows: Antimycobacterial activity against Mycobacterium tuberculosis H37Rv ATCC 27294 assessed as reduction in bacterial growth by resazurin reduction microplate assay. Type of series: functional. Summed up: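 REMA in Middlebrook 7H9 broth with 10% ADC. Compounds dissolved at 1 mg/mL in DMSO and diluted to 50 μg/mL in broth containing 5% DMSO. Ten-point two-fold dilutions gave 25.0 to 0.05 μg/mL. Growth and sterility controls on each plate. MIC was the lowest concentration preventing the blue-to-pink change.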

Series [2] is described as follows: Selectivity index, ratio of CC50 for African green monkey Vero cells to MIC for Mycobacterium tuberculosis H37Rv ATCC 27294. Type of series: toxicity. The settings on record: read-out: Selectivity Index.
The nature of series [3]: Cytotoxicity against African green monkey Vero cells assessed as reduction in cell viability incubated for 24 hrs by MTT assay. Type of series: cell-based. The following applies: chlorocebus sabaeus. Summed up: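 Vero cells kept in DMEM with 4.5 mg/mL glucose and 10% inactivated FBS at 37 °C, 5% CO2. Seeded at 30,000 cells/well and grown 24 h, then exposed to 5, 10, 25 and 50 μM for 24 h. Control was medium with 1% DMSO. MTT 0.5 mg/mL in HBSS for 3 h; formazan dissolved in DMSO and read at 570–690 nm. CC50 taken from survival relative to untreated cells.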

Series [4] can be described thus: Selectivity index, ratio of CC50 for African green monkey Vero cells to MIC for Mycobacterium tuberculosis CDCT-27. Type of series: toxicity. The settings on record: read-out: Selectivity Index.
The nature of series [5]: Selectivity index, ratio of CC50 for African green monkey Vero cells to MIC for Mycobacterium tuberculosis CDCT-16. Type of series: toxicity. The following applies: read-out: Selectivity Index.

Consider `CCCCC(=O)[Se]CC1=C(C)C(=O)c2ccccc2C1=O`, for which the minimum inhibitory concentration (MIC) in series [1] is greater than 10 µM.
Regarding `CC1=C(C[Se]C(=O)c2ccc(C)cc2)C(=O)c2ccccc2C1=O`, in series [1], the MIC was greater than 10 µM.
`CC1=C(C[Se]C(=O)c2ccc(F)cc2)C(=O)c2ccccc2C1=O`: the minimal inhibitory concentration (MIC) in series [1] stood at 8 µM (≈ 3.1 µg/mL). For the same compound, the selectivity ratio is greater than 6.2 in series [2], greater than 16.1 in series [4] and greater than 62.5 in series [5]. For the same compound, the CC50 at 24 h in series [3] is greater than 50 µM.
With `CC1=C(C[Se]C(=O)c2ccc(Cl)cc2)C(=O)c2ccccc2C1=O`, in series [1], the MIC is greater than 10 µM.
`NNC(=O)c1ccncc1` [ISONIAZID]: in series [1], the MIC stood at 2.2 µM (≈ 0.302 µg/mL). In addition, the selectivity ratio in series [2] was greater than 22.7. Also, the CC50 at 24 h in series [3] was greater than 50 µM.
Take `CC1=C(C[Se]C(=O)c2ccccc2)C(=O)c2ccccc2C1=O`: in series [1], the MIC amounted to 2.1 µM (≈ 0.775 µg/mL). Also, the selectivity ratio in series [2] was greater than 23.8; in series [4], greater than 62.5; in series [5] it was greater than 62.5. The CC50 at 24 h in series [3] is greater than 50 µM.
Consider `COc1ccc(C(=O)[Se]CC2=C(C)C(=O)c3ccccc3C2=O)cc1`, for which the minimum inhibitory concentration (MIC) in series [1] was greater than 10 µM.
`CCCC(C)C(=O)[Se]CC1=C(C)C(=O)c2ccccc2C1=O` (centres undefined): in series [1], the MIC was greater than 10 µM.
As for `CCc1ccc(C(=O)[Se]CC2=C(C)C(=O)c3ccccc3C2=O)cc1`, the MIC in series [1] is greater than 10 µM.
Regarding `CC1=C(C[Se]C(=O)c2ccccc2C)C(=O)c2ccccc2C1=O`, the MIC in series [1] is 8.1 µM (≈ 3.1 µg/mL). For the same compound, the selectivity ratio in series [2] amounted to 0.9; in series [4], 2.5; in series [5], 2.5. In series [3], the CC50 at 24 h came to 7.7 µM.

In general, MIC refers to the lowest concentration that inhibits growth of the organism. As a reminder, the CC50 is the concentration at which the toxic effect on the cells reaches its halfway point.
